For one assay, the system named is HL-60. Briefly: Antiproliferative activity against human HL60 cells assessed as growth inhibition incubated up to 4 days by MTS assay. Type of assay: functional, cell-based. The following applies: HL-60, 96 h. The method, boiled down:
(§1)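 Five human tumour cell lines were assayed by MTS. IC50 is the compound concentration that cuts optical density of treated cells by 50% relative to untreated cells. Mean of three independent determinations.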
For orientation: Tetrazolium dyes change colour on reduction, which living cells bring about.

The subject of a further assay is SMMC-7721. Briefly: Antiproliferative activity against human SMMC7721 cells assessed as growth inhibition incubated up to 4 days by MTS assay. Type of assay: functional, cell-based. To be noted: SMMC-7721, 96 h. Put shortly:
as §1

The next assay has as its system A549. Briefly: Antiproliferative activity against human A549 cells assessed as growth inhibition incubated up to 4 days by MTS assay. Type of assay: functional, cell-based. To be noted: A549, 96 h. Put shortly:
as §1

Assay [1] concerns MCF7. Briefly: Antiproliferative activity against human MCF7 cells assessed as growth inhibition incubated up to 4 days by MTS assay. Format: functional, cell-based. To be noted: MCF7, 96 h. Put shortly:
as §1

The test system of assay [2] is SW480. Briefly: Antiproliferative activity against human SW480 cells assessed as growth inhibition incubated up to 4 days by MTS assay. The following applies: SW480, 96 h. Type of assay: functional, cell-based. The method, boiled down:
as §1

Assay [3] relates to SW480. Briefly: Potency index, ratio of cisplatin IC50 to compound IC50 for antiproliferative activity against human SW480 cells assessed as growth inhibition. Type of assay: functional.
In assay [4] the test system is MCF7. Briefly: Potency index, ratio of cisplatin IC50 to compound IC50 for antiproliferative activity against human MCF7 cells assessed as growth inhibition. Format: functional.

27 molecules from ChEMBL document CHEMBL4610035, “Synthesis and biological evaluation of novel 3-benzylcoumarin-imidazolium salts” (Bioorg Med Chem Lett, 2020) can be followed below.

Structures are written as SMILES.

A word on the IC50: it is the concentration needed to halve the response being measured.

`Cc1cc2c(cc1C)[n+](CC(=O)c1ccc(-c3ccccc3)cc1)cn2C(c1ccccc1)c1cc2ccccc2oc1=O` (stereo not given): the IC50 with HL-60 was 2.07 µM; in the assay on SMMC-7721, 1.91 µM; in the assay on A549 it was 2.14 µM; with MCF7 [1], 1.66 µM; in the assay on SW480 [2], 8.03 µM.
Regarding `O=C(C[n+]1ccn(C(c2ccccc2)c2cc3ccccc3oc2=O)c1)c1ccc(Br)cc1` (stereo not given), the IC50 in the assay with HL-60, with SMMC-7721, in the assay on A549, in the assay with MCF7 [1] and with SW480 [2] was greater than 20 µM throughout.
For `Cc1cc2c(cc1C)[n+](CC(=O)c1ccccc1)cn2C(c1ccccc1)c1cc2ccccc2oc1=O` (stereo not given), the IC50 in the assay with HL-60 was 4.81 µM; with SMMC-7721, 7.17 µM; in the assay on A549 it was 12.4 µM; in the assay with MCF7 [1], 4.17 µM; in the assay with SW480 [2] it was 1.24 µM.
On the same counts, the results for `O=C(C[n+]1ccn(C(c2ccccc2)c2cc3ccccc3oc2=O)c1)c1ccc2ccccc2c1` (stereo not given) are 4.38 µM, greater than 20 µM, greater than 20 µM, 7.27 µM and 8.03 µM.
Turning to `O=C(C[n+]1cn(C(c2ccccc2)c2cc3ccccc3oc2=O)c2ccccc21)c1ccc(-c2ccccc2)cc1.[Br-]` (stereo not given), the IC50 with HL-60 was 2.91 µM; in the assay on SMMC-7721 it was 4.7 µM; with A549, 7.47 µM; with MCF7 [1], 0.96 µM; in the assay with SW480 [2], 1.63 µM. The “Ratio IC50” value with SW480 [3] was 4.9; with MCF7 [4], 10.2.
Regarding `Cc1n(C(c2ccccc2)c2cc3ccccc3oc2=O)c2ccccc2[n+]1CC(=O)c1ccc2ccccc2c1` (stereo not given), the IC50 in the assay on HL-60 came to 8.34 µM; with SMMC-7721, 11.4 µM; in the assay with A549 it was 15.8 µM; in the assay with MCF7 [1], 2.81 µM; in the assay with SW480 [2], 6.02 µM.
Take `O=C(C[n+]1ccn(C(c2ccccc2)c2cc3ccccc3oc2=O)c1)c1ccccc1` (stereo not given): the IC50 with HL-60, in the assay on SMMC-7721, in the assay on A549, with MCF7 [1] and with SW480 [2] was greater than 20 µM throughout.
For `Cc1cc2c(cc1C)[n+](CC(=O)c1ccc(Br)cc1)cn2C(c1ccccc1)c1cc2ccccc2oc1=O.[Br-]` (stereo not given), the IC50 with HL-60 was 2.45 µM; in the assay on SMMC-7721, 4.19 µM; in the assay on A549 it was 4.89 µM; with MCF7 [1], 2.29 µM; in the assay on SW480 [2] it was 0.2 µM. Also, the “Ratio IC50” value with SW480 [3] is on record as 40.
Consider `O=c1oc2ccccc2cc1C(c1ccccc1)n1ccnc1` (stereo not given), for which the IC50 with HL-60, in the assay on SMMC-7721, in the assay with A549, in the assay with MCF7 [1] and in the assay on SW480 [2] was greater than 20 µM each time.
As to `Cc1n(C(c2ccccc2)c2cc3ccccc3oc2=O)c2ccccc2[n+]1CC(=O)c1ccc(Br)cc1` (stereo not given), the IC50 in the assay on HL-60, with SMMC-7721, in the assay with A549, with MCF7 [1] and in the assay with SW480 [2] was greater than 20 µM each time.
`O=C(C[n+]1ccn(C(c2ccccc2)c2cc3ccccc3oc2=O)c1)c1ccc(-c2ccccc2)cc1` (stereo not given): the IC50 is 5.28 µM in the assay with HL-60; greater than 20 µM in the assay on SMMC-7721; greater than 20 µM in the assay on A549; 12.7 µM in the assay on MCF7 [1]; greater than 20 µM with SW480 [2].
As for `O=C(C[n+]1cn(C(c2ccccc2)c2cc3ccccc3oc2=O)c2ccccc21)c1ccccc1` (stereo not given), the IC50 in the assay with HL-60 was 18.6 µM; in the assay with SMMC-7721, greater than 20 µM; in the assay on A549, greater than 20 µM; in the assay with MCF7 [1] it was 5.1 µM; in the assay with SW480 [2], 6.36 µM.
With `O=C(C[n+]1cn(C(c2ccccc2)c2cc3ccccc3oc2=O)c2ccccc21)c1ccc2ccccc2c1` (stereo not given), the IC50 in the assay on HL-60 is 4.13 µM; in the assay on SMMC-7721 it was 5.72 µM; with A549 it was 9.11 µM; with MCF7 [1], 1.28 µM; with SW480 [2], 1.48 µM.
On the same counts, the results for `O=C(C[n+]1cn(C(c2ccccc2)c2cc3ccccc3oc2=O)c2ccccc21)c1ccc(Br)cc1` (stereo not given) are 5.95 µM, 8.2 µM, 11.9 µM, 1.24 µM and 1.65 µM.
For `Cc1nc2ccccc2n1C(c1ccccc1)c1cc2ccccc2oc1=O` (stereo not given), the IC50 in the assay with HL-60, in the assay on SMMC-7721, in the assay on A549, in the assay with MCF7 [1] and in the assay on SW480 [2] was greater than 20 µM in each case.
With `O=C(C[n+]1ccn(C(c2ccccc2)c2cc3ccccc3oc2=O)c1)c1ccc(C(F)(F)F)cc1` (stereo not given), the IC50 with HL-60, in the assay on SMMC-7721, in the assay on A549, in the assay with MCF7 [1] and with SW480 [2] was greater than 20 µM in each case.
On to `COc1ccc(C(=O)C[n+]2cn(C(c3ccccc3)c3cc4ccccc4oc3=O)c3cc(C)c(C)cc32)cc1.[Br-]` (stereo not given), for which the IC50 stood at 1.55 µM in the assay on HL-60; 4.72 µM in the assay on SMMC-7721; 5.65 µM with A549; 1.58 µM in the assay with MCF7 [1]; 0.36 µM in the assay with SW480 [2]. The “Ratio IC50” value in the assay with SW480 [3] turned out to be 22.2; with MCF7 [4], 6.2.
Regarding `Cc1cc2c(cc1C)[n+](CC(=O)c1ccc(C(F)(F)F)cc1)cn2C(c1ccccc1)c1cc2ccccc2oc1=O` (stereo not given), the IC50 with HL-60 came out at 8.81 µM; in the assay with SMMC-7721 it was 9.5 µM; in the assay with A549, 11.7 µM; with MCF7 [1] it was 6.61 µM; with SW480 [2] it was 8.19 µM.
Turning to `COc1ccc(C(=O)C[n+]2ccn(C(c3ccccc3)c3cc4ccccc4oc3=O)c2)cc1` (stereo not given), the IC50 in the assay with HL-60, with SMMC-7721, in the assay with A549, in the assay with MCF7 [1] and with SW480 [2] was greater than 20 µM each time.
With `Cc1n(C(c2ccccc2)c2cc3ccccc3oc2=O)c2ccccc2[n+]1CC(=O)c1ccc(C(F)(F)F)cc1` (stereo not given), the IC50 in the assay with HL-60 is 7.72 µM; with SMMC-7721, greater than 20 µM; with A549 it was greater than 20 µM; in the assay on MCF7 [1] it was 8.15 µM; with SW480 [2], 9.13 µM.
Take `Cc1n(C(c2ccccc2)c2cc3ccccc3oc2=O)c2ccccc2[n+]1CC(=O)c1ccc(-c2ccccc2)cc1` (stereo not given): the IC50 is 2.77 µM in the assay on HL-60; 5.05 µM in the assay on SMMC-7721; 5.1 µM in the assay on A549; 2.86 µM in the assay with MCF7 [1]; 2.88 µM in the assay on SW480 [2].
As for `COc1ccc(C(=O)C[n+]2cn(C(c3ccccc3)c3cc4ccccc4oc3=O)c3ccccc32)cc1` (stereo not given), the IC50 was 7.13 µM in the assay on HL-60; 8.84 µM with SMMC-7721; greater than 20 µM in the assay with A549; 1.74 µM with MCF7 [1]; 4.82 µM in the assay on SW480 [2].
On the same counts, the results for `O=c1oc2ccccc2cc1C(c1ccccc1)n1cnc2ccccc21` (stereo not given) are greater than 20 µM, greater than 20 µM, greater than 20 µM, greater than 20 µM and greater than 20 µM.
On the same counts, the results for `Cc1cc2ncn(C(c3ccccc3)c3cc4ccccc4oc3=O)c2cc1C` (stereo not given) are greater than 20 µM, greater than 20 µM, greater than 20 µM, greater than 20 µM and greater than 20 µM.
Regarding `COc1ccc(C(=O)C[n+]2c(C)n(C(c3ccccc3)c3cc4ccccc4oc3=O)c3ccccc32)cc1` (stereo not given), the IC50 in the assay with HL-60 is 3.69 µM; with SMMC-7721, 6.92 µM; in the assay with A549 it was 8.56 µM; with MCF7 [1] it was 1.21 µM; in the assay with SW480 [2], 3.43 µM.
In the case of `O=C(C[n+]1cn(C(c2ccccc2)c2cc3ccccc3oc2=O)c2ccccc21)c1ccc(C(F)(F)F)cc1` (stereo not given), the IC50 in the assay with HL-60 worked out at 4.49 µM; in the assay with SMMC-7721 it was 6.15 µM; in the assay with A549 it was 7.07 µM; with MCF7 [1], 1.29 µM; in the assay on SW480 [2], 1.55 µM.
`Cc1n(C(c2ccccc2)c2cc3ccccc3oc2=O)c2ccccc2[n+]1CC(=O)c1ccccc1` (stereo not given): the IC50 in the assay with HL-60, in the assay on SMMC-7721, in the assay on A549, in the assay on MCF7 [1] and in the assay with SW480 [2] was greater than 20 µM in each case.
